The text below walks through data of paper PMC11060919 (International journal of antimicrobial agents, 2024).

One data set concerns rat. As to conditions: translational rat model; increased nephrotoxic effect; cited from earlier work.
For data set [1], the system named is male Sprague-Dawley rats. Briefly: Urinary KIM-1, kidney injury biomarker, 24-hour urine. The conditions noted are these: dose-matched bolus versus humanized infusion as referent. In kind it is in vivo, Sprague-Dawley rat. A digest of the protocol:
(§1)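 Male Sprague-Dawley rats were housed in metabolic cages, with 24-h urine collected from baseline (day 0) through day 2. On day 1 the glycopeptide was given IV either as 30.8 mg in 6.0 mL saline by variable-rate infusion over 24 hours (n=11), or as 15.4 mg boluses over 2 minutes every 12 hours ×2 plus volume-matching saline infusion (n=8). Analysis: mixed-effects model, day 0 referent, Bonferroni-corrected group-by-day tests.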

For data set [2], the system named is male Sprague-Dawley rats. Briefly: Iohexol-measured GFR. In kind it is in vivo, Sprague-Dawley rat. As to conditions: Baseline (day 0, before vancomycin); dose-matched bolus group versus humanized infusion group as referent; marginal difference, mixed effects model.
For data set [3], the system named is male Sprague-Dawley rats. Briefly: Urinary clusterin, kidney injury biomarker, 24-hour urine. In kind it is in vivo, Sprague-Dawley rat. As to conditions: dose-matched bolus versus humanized infusion as referent. A digest of the protocol:
as §1

Data set [4] deals with male Sprague-Dawley rats. As to the kind of experiment: Urinary osteopontin. Format: in vivo, Sprague-Dawley rat. The conditions noted are these: dose-matched bolus versus humanized infusion as referent. A digest of the protocol:
as §1

As to `Cc1onc(-c2c(F)cccc2Cl)c1C(=O)N[C@@H]1C(=O)N2[C@@H]1SC(C)(C)[C@@H]2C(=O)O` [flucloxacillin], the “increase of urinary KIM-1 when added to vancomycin, compared to vancomycin” value in the data set on rat is reported as 58 to 140 ng/24 hours.
Consider `CN[C@H](CC(C)C)C(=O)N[C@H]1C(=O)N[C@@H](CC(N)=O)C(=O)N[C@H]2C(=O)N[C@H]3C(=O)N[C@H](C(=O)N[C@H](C(=O)O)c4cc(O)cc(O)c4-c4cc3ccc4O)[C@H](O)c3ccc(c(Cl)c3)Oc3cc2cc(c3O[C@@H]2O[C@H](CO)[C@@H](O)[C@H](O)[C@H]2O[C@H]2C[C@](C)(N)[C@H](O)[C@H](C)O2)Oc2ccc(cc2Cl)[C@H]1O` [vancomycin], for which the “KIM-1 difference, mean (95% CI)” value with male Sprague-Dawley rats [1] (Day 1) was 9.80 ng; with male Sprague-Dawley rats [1] (Day 2), -2.27 ng. Further, the “GFR difference, mean (95% CI)” value in the data set with male Sprague-Dawley rats [2] was found to be 0.05 mL/min/100 g body weight. The figures for the “Urinary clusterin difference, mean (95% CI)” value in the data set with male Sprague-Dawley rats [3] (Day 1) and in the data set with male Sprague-Dawley rats [3] (Day 2) were 1932 ng and -3103 ng, respectively. The “Urinary OPN difference, mean (95% CI)” value in the data set with male Sprague-Dawley rats [4] (Day 1) is -1.76 ng; with male Sprague-Dawley rats [4] (Day 2) it was 0.52 ng.
